According to ChEMBL document CHEMBL3102735, “Enhancing the pharmacodynamic profile of a class of selective COX-2 inhibiting nitric oxide donors” (Bioorg Med Chem, 2014):

Columns and labels:
[1] = Oral bioavailability in Wistar rat at 10 mg/kg by LC-MS/MS analysis; assay type: ADME, organism-based; settings: in vivo
In short: (§1)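 Male Han Wistar rats, three per route, single 10 mg/kg/5 mL dose iv or po in 5% DMSO, 5% Cremophor EL, 0.1% Tween 80 in 150 mM phosphate buffer pH 7. Jugular-vein blood sampled, plasma methanol-precipitated, parent and hydroxy metabolite quantified by LC–MS/MS in positive ESI MRM mode (LLOQ 1–15 ng/mL).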

[2] = Clearance in Wistar rat at 10 mg/kg, iv by LC-MS/MS analysis; assay type: ADME, organism-based; set-up: dose 10 mg/kg, route intravenous; settings: in vivo; in short: as §1
[3] = Metabolic stability in Sprague-Dawley rat plasma assessed as compound remaining after 120 mins by LC-MS/MS analysis; assay type: ADME, cell-free; settings: read-out: Stability
In short: (§2)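 Compound (12 µL of 1 mM DMSO solution into 588 µL medium) incubated in PBS pH 7.4, pepsin-free SGF pH 1.5, or EDTA rat plasma. Aliquots taken at 0, 30, 60, 120 min and quenched with ice-cold acetonitrile containing internal standard; parent remaining as percent.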

[4] = Metabolic stability in Sprague-Dawley rat plasma assessed as compound remaining after 30 mins by LC-MS/MS analysis; assay type: ADME, cell-free; settings: read-out: Stability; in short: as §2
[5] = Stability of the compound in simulated gastric fluid assessed as compound remaining at pH 1.5 after 120 mins by LC-MS/MS analysis; assay type: physicochemical; settings: read-out: Stability
In short: (§3)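 1 mM DMSO stock added to 0.01 M PBS (pH 7.4) or 0.05 M simulated gastric fluid without pepsin (pH 1.5 with HCl); incubated in hybridisation oven; aliquots at 0, 30, 60, 120 min quenched with ice-cold acetonitrile containing internal standard; parent remaining (%) measured.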

[6] = molecular target: T1, Prostaglandin G/H synthase 2 (Homo sapiens, UniProt P35354); set-up: species or system Blood
T1 sequence (P35354 whole entry): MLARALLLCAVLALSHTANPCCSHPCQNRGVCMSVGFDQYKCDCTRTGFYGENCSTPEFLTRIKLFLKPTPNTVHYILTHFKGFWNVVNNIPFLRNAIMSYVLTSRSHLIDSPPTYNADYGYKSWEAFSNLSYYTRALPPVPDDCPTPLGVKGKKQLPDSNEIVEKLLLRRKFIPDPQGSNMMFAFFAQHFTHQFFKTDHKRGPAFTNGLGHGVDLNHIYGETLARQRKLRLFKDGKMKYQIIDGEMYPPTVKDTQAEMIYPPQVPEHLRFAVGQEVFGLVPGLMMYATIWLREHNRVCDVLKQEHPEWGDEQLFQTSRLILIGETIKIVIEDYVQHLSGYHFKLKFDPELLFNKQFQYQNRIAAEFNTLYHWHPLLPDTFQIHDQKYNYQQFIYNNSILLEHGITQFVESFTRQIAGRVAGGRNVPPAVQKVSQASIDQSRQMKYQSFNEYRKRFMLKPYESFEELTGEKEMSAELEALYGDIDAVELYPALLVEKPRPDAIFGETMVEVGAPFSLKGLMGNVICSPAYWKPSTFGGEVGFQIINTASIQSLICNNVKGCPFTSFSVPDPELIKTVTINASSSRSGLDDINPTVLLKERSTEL

Mus musculus [7] = experiment: Antiinflammatory activity in Swiss albino mouse assessed as reduction in carrageenan-induced paw edema at 20 mg/kg, po relative to control; assay type: functional; set-up: scale not given: the % may be the effect or the level left
In short: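 Intraplantar carrageenan, compound po in CMC; volume of right hind paw measured 4 h after carrageenan injection and compared with saline/carrageenan-treated controls; percent oedema reduction.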

Mus musculus [8] = experiment: Antihyperalgesic activity in Swiss albino mouse assessed as reduction in carrageenan-induced inflammation at 40 mg/kg, po after 60 mins relative to control; assay type: functional; set-up: scale not given: the % may be the effect or the level left
Mus musculus [9] = experiment: Antihyperalgesic activity in Swiss albino mouse assessed as reduction in carrageenan-induced inflammation at 20 mg/kg, po after 60 mins relative to control; assay type: functional; set-up: scale not given: the % may be the effect or the level left
Mus musculus [10] = experiment: Analgesic activity in Swiss albino mouse assessed as reduction of acetic acid-induced writhing at 40 mg/kg, po measured every 10 mins after 5 mins of administration relative to control; assay type: functional; set-up: scale not given: the % may be the effect or the level left
In short: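 Male Swiss albino mice (23–25 g), compound given orally in CMC vehicle; writhing induced by 0.6% acetic acid (10 mL/kg) ip. Stretching movements counted for 10 min, starting 5 min after administration; percent reduction versus CMC-treated animals.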

J774 = experiment: Selectivity index, ratio of IC50 for COX-1 to IC50 for COX-2 in mouse J774 cells; assay type: cell-based
In short: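 J774 macrophages stimulated 24 h with E. coli LPS (10 µg/mL) to induce COX-2, with or without compound (0.01–10 µM); supernatant PGE2 by RIA. Triplicate wells, three experiments, percent inhibition versus control, IC50 by sigmoidal fit; selectivity as COX-1/COX-2 IC50 ratio.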

[11] = molecular target: T2, Prostaglandin G/H synthase 2 (Mus musculus, UniProt Q05769); experiment: Inhibition of LPS-induced COX-2 in mouse J774 cells using arachidonic acid as substrate assessed as inhibition of prostaglandin E2 production preincubated for 15 mins followed by substrate addition measured after 30 mins by RIA; assay type: cell-based
T2 sequence (Q05769 whole entry): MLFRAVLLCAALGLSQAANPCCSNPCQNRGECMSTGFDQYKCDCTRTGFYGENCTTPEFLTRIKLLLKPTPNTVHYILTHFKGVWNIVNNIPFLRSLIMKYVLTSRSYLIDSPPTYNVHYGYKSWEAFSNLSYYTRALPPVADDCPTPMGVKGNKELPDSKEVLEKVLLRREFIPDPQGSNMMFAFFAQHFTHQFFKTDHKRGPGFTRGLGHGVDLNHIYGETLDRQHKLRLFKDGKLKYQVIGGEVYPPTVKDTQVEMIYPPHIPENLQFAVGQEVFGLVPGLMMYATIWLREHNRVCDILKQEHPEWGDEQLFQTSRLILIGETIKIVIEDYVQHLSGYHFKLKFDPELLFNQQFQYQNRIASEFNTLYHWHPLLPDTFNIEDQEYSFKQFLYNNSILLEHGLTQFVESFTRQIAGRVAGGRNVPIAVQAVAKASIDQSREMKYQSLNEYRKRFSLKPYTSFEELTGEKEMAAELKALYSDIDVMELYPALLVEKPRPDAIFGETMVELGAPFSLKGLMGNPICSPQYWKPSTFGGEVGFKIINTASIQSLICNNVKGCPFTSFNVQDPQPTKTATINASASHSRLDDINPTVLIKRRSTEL

[12] = Stability of the compound in phosphate buffer saline assessed as compound remaining at pH 7.4 after 30 mins by LC-MS/MS analysis; assay type: physicochemical; settings: read-out: Stability; in short: as §3
[13] = Stability of the compound in phosphate buffer saline assessed as compound remaining at pH 7.4 after 120 mins by LC-MS/MS analysis; assay type: physicochemical; settings: read-out: Stability; in short: as §2
[14] = Stability of the compound in phosphate buffer saline assessed as compound remaining at pH 7.4 after 60 mins by LC-MS/MS analysis; assay type: physicochemical; settings: read-out: Stability; in short: as §3
Rattus norvegicus = experiment: Drug metabolism in Wistar rat plasma assessed as 2-(1-(4-fluorophenyl)-2-methyl-5-(4-(methylsulfonyl)phenyl)-1H-pyrrol-3-yl)-N-(2-hydroxyethyl)acetamide metabolite at 10 mg/kg, iv up to 6 hrs by LC-MS/MS analysis; assay type: ADME, organism-based; set-up: dose 10 mg/kg, route intravenous; settings: in vivo; in short: as §1

Q: Which results are given for `Cc1c(CC(=O)NCCO[N+](=O)[O-])cc(-c2ccc(S(C)(=O)=O)cc2)n1-c1ccc(F)cc1`?
A: bioavailability [1]: 24%; clearance [2]: 10 mL/min; remaining at 2 h [3]: 100%; remaining at 0.5 h [4]: 100%; remaining at 2 h [5]: 100%; IC50 [6]: 1.7 µM; Activity (Mus musculus [7]): 4%; Activity (Mus musculus [8]): 60%; Activity (Mus musculus [9]): 30%; Activity (Mus musculus [10]): 75%; Ratio IC50 (J774): > 42; IC50 [11]: 0.249 µM; remaining at 0.5 h [12]: 100%; remaining at 2 h [13]: 100%; remaining at 1 h [14]: 100%; Drug metabolism (Rattus norvegicus): Active
